In ChEMBL document CHEMBL1124365, “3-Quaternary ammonium 1-carba-1-dethiacephems” (J Med Chem, 1989):
Values after ≈ are worked out from the molar mass of the structure shown.

What was measured:
Escherichia coli [1] = experiment: Minimal inhibitory activity against the Escherichia coli (EC14); format: functional
Outline: (§1)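 Agar dilution: compounds diluted in 0.1 M phosphate buffer pH 7.0, incorporated into Mueller-Hinton agar with 1% Bacto-Supplement C at 50 °C. Overnight cultures diluted to ~1×10^4 cells/µL, 1 µL spotted onto plates; incubated overnight at 35 °C in ambient air. MIC = lowest concentration preventing visible growth.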

Escherichia coli [2] = experiment: Minimal inhibitory activity against the E. coli(TEM beta lactamase containing); format: functional; outline: as §1
Enterobacter cloacae [3] = experiment: Minimal inhibitory activity against the Enterobacter cloacae (265A beta lactamase containing); format: functional; outline: as §1
Enterobacter cloacae [4] = experiment: Minimal inhibitory activity against the Enterobacter cloacae (EB5); format: functional; outline: as §1
Haemophilus influenzae = experiment: Minimal inhibitory activity against the Haemophilus influenzae (C.L); format: functional; outline: as §1
Klebsiella [5] = experiment: Minimal inhibitory activity against the Klebsiella(KAE beta lactamase containing); format: functional; outline: as §1
Klebsiella [6] = experiment: Minimal inhibitory activity against the Klebsiella (X26); format: functional; outline: as §1
Morganella morganii = experiment: Minimal inhibitory activity against the Proteus morganii (PR15); format: functional; outline: as §1
Pseudomonas aeruginosa = experiment: Minimal inhibitory activity against the Pseudomonas aeruginosa (X528); format: functional; outline: as §1
Providencia rettgeri = experiment: Minimal inhibitory activity against the Proteus rettgeri (C24); format: functional; outline: as §1
Salmonella = experiment: Minimal inhibitory activity against the Salmonella (X514); format: functional; outline: as §1
[7] = system: Staphylococcus epidermidis; experiment: Minimal inhibitory activity against the Staphylococcus epidermidis (222); format: functional; outline: as §1
Staphylococcus aureus = experiment: Minimal inhibitory activity against the Staphylococcus aureus (X1.1); format: functional; outline: as §1
Streptococcus pneumoniae = experiment: Minimal inhibitory activity against the Streptococcus pneumoniae (PARK); format: functional; outline: as §1
Streptococcus pyogenes = experiment: Minimal inhibitory activity against the Streptococcus pyogenes (C203); format: functional; outline: as §1
[8] = Half-life was evaluated for pharmacokinetic data in rats.; format: ADME, organism-based; settings: rat, in vivo
Outline: (§2)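 Male Sprague-Dawley rats given 20 mg/kg IV in saline via indwelling jugular vein cannula; serial blood sampling through cannula, plasma and urine collected over 4 h. Drug levels by agar well diffusion bioassay with E. coli ATCC 4157 (detection limit ≤0.80 μg/mL). Half-life = 0.693/β from terminal plasma slope; urinary recovery as percent of administered dose.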

Rattus norvegicus = species: Rattus norvegicus; experiment: Urinary recovery was evaluated for pharmacokinetic data in rats; format: organism-based; settings: Urine; outline: as §2
[9] = Half-life was evaluated for pharmacokinetic data in rats; format: ADME, organism-based; settings: rat, in vivo
Outline: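 Male Sprague-Dawley rats, single 20 mg/kg intravenous dose in saline via indwelling jugular vein cannula; serial blood sampling from the same cannula over 4 h. Plasma levels measured by agar well diffusion bioassay with E. coli ATCC 4157 (detection limit ≤0.80 µg/mL). Half-life calculated as 0.693/β, β being the terminal slope of the plasma concentration–time curve.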

Enterobacter cloacae [10] = experiment: Truncation of the zone of inhibition was graded for Enterobacter cloacae EB17 on a 30 ug disk of test compound; format: functional
Outline: (§3)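 Cefoxitin disk approximation: Mueller-Hinton agar swab-inoculated with ~1×10^8 cells/mL of inducible Enterobacter strains; 30 µg test-compound disks plus 30 µg cefoxitin disks placed ~15 mm from their edge. Overnight at 35 °C in ambient air; truncation of inhibition zone on cefoxitin-proximal side graded as a measure of induced β-lactamase effect.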

Enterobacter cloacae [11] = experiment: Truncation of the zone of inhibition was graded for Enterobacter cloacae EB5 on a 30 ug disk of test compound; format: functional; outline: as §3
Enterobacter cloacae [12] = experiment: Truncation of the zone of inhibition was graded for Enterobacter cloacae EB57 on a 30 ug disk of test compound; format: functional; outline: as §3

SMILES | MIC (Escherichia coli [1]) | MIC (Escherichia coli [2]) | MIC (Enterobacter cloacae [3]) | MIC (Enterobacter cloacae [4]) | MIC (Haemophilus influenzae) | MIC (Klebsiella [5]) | MIC (Klebsiella [6]) | MIC (Morganella morganii) | MIC (Pseudomonas aeruginosa) | MIC (Providencia rettgeri) | MIC (Salmonella) | MIC [7] | MIC (Staphylococcus aureus) | MIC (Streptococcus pneumoniae) | MIC (Streptococcus pyogenes) | Recovery (Rattus norvegicus) | further results
CO/N=C(\C(=O)N[C@@H]1C(=O)N2C(C(=O)[O-])=C([n+]3ccc4c(c3)ncn4C)CC[C@H]12)c1csc(N)n1 | 0.06 µg/mL (≈ 0.121 µM) | 0.5 µg/mL (≈ 1.01 µM) | 1 µg/mL (≈ 2.01 µM) | 0.125 µg/mL (≈ 0.252 µM) | 0.5 µg/mL (≈ 1.01 µM) | 4 µg/mL (≈ 8.06 µM) | 0.06 µg/mL (≈ 0.121 µM) | 0.5 µg/mL (≈ 1.01 µM) | 128 µg/mL (≈ 258 µM) | 0.25 µg/mL (≈ 0.504 µM) | 0.06 µg/mL (≈ 0.121 µM) | 8 µg/mL (≈ 16.1 µM) | 4 µg/mL (≈ 8.06 µM) | 0.06 µg/mL (≈ 0.121 µM) | 0.06 µg/mL (≈ 0.121 µM) |  | 
CO/N=C(\C(=O)N[C@@H]1C(=O)N2C(C(=O)[O-])=C([n+]3cc(C)ccc3C)CC[C@H]12)c1csc(N)n1 | 0.125 µg/mL (≈ 0.266 µM) | 0.125 µg/mL (≈ 0.266 µM) | 1 µg/mL (≈ 2.13 µM) | 0.25 µg/mL (≈ 0.531 µM) | 0.5 µg/mL (≈ 1.06 µM) | 2 µg/mL (≈ 4.25 µM) | 0.125 µg/mL (≈ 0.266 µM) | 0.25 µg/mL (≈ 0.531 µM) | 128 µg/mL (≈ 272 µM) | 0.25 µg/mL (≈ 0.531 µM) | 0.125 µg/mL (≈ 0.266 µM) | 8 µg/mL (≈ 17 µM) | 4 µg/mL (≈ 8.5 µM) | 0.06 µg/mL (≈ 0.128 µM) | 0.03 µg/mL (≈ 0.0638 µM) |  | 
CO/N=C(\C(=O)N[C@@H]1C(=O)N2C(C(=O)[O-])=C([n+]3cccc4c3CCC4)CC[C@H]12)c1csc(N)n1 | 0.06 µg/mL (≈ 0.124 µM) | 0.5 µg/mL (≈ 1.04 µM) | 1 µg/mL (≈ 2.07 µM) | 0.125 µg/mL (≈ 0.259 µM) | 0.5 µg/mL (≈ 1.04 µM) | 8 µg/mL (≈ 16.6 µM) | 0.03 µg/mL (≈ 0.0622 µM) | 0.25 µg/mL (≈ 0.518 µM) | 128 µg/mL (≈ 265 µM) | 0.5 µg/mL (≈ 1.04 µM) | 0.03 µg/mL (≈ 0.0622 µM) | 4 µg/mL (≈ 8.29 µM) | 2 µg/mL (≈ 4.14 µM) | 0.03 µg/mL (≈ 0.0622 µM) | 0.03 µg/mL (≈ 0.0622 µM) | 82.3% | half-life [8]: 20.1 min
CC(C)(O/N=C(\C(=O)N[C@@H]1C(=O)N2C(C(=O)[O-])=C(C[n+]3ccccc3)CS[C@H]12)c1csc(N)n1)C(=O)O [CEFTAZIDIME] | 0.06 µg/mL (≈ 0.11 µM) | 0.125 µg/mL (≈ 0.229 µM) | 32 µg/mL (≈ 58.5 µM) |  | 0.06 µg/mL (≈ 0.11 µM) | 0.5 µg/mL (≈ 0.915 µM) | 0.06 µg/mL (≈ 0.11 µM) | 0.5 µg/mL (≈ 0.915 µM) | 2 µg/mL (≈ 3.66 µM) |  | 0.125 µg/mL (≈ 0.229 µM) | 16 µg/mL (≈ 29.3 µM) | 8 µg/mL (≈ 14.6 µM) | 0.06 µg/mL (≈ 0.11 µM) | 0.06 µg/mL (≈ 0.11 µM) | 100% | half-life [9]: 22.9 min
CO/N=C(\C(=O)N[C@@H]1C(=O)N2C(C(=O)[O-])=C([n+]3ccc(C)c(C)c3)CC[C@H]12)c1csc(N)n1 | 0.06 µg/mL (≈ 0.128 µM) | 0.06 µg/mL (≈ 0.128 µM) | 0.25 µg/mL (≈ 0.531 µM) | 0.125 µg/mL (≈ 0.266 µM) | 0.25 µg/mL (≈ 0.531 µM) | 4 µg/mL (≈ 8.5 µM) | 0.06 µg/mL (≈ 0.128 µM) | 0.125 µg/mL (≈ 0.266 µM) | 128 µg/mL (≈ 272 µM) | 0.06 µg/mL (≈ 0.128 µM) | 0.03 µg/mL (≈ 0.0638 µM) | 4 µg/mL (≈ 8.5 µM) | 2 µg/mL (≈ 4.25 µM) | 0.015 µg/mL (≈ 0.0319 µM) | 0.03 µg/mL (≈ 0.0638 µM) |  | Zone diameter (Enterobacter cloacae [10]): 30 mm; Zone diameter (Enterobacter cloacae [11]): 30 mm; Zone diameter (Enterobacter cloacae [12]): 31 mm
